# From PubChem BioAssay
# This is a sample that favours compounds with a hit; in the whole collection about 3.5% have one here.
# MrgX1 agonist: human MrgX1 receptor agonism, primary screen; Q96LB2; MrgX1-HEK293 cells, Fluo-4 calcium fluorescence, agonist mode; stronger effect = higher value; B-score at 10 µM; hit rate 0.44% among 310,000;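 active means calcium response B-score plate-corrected fluorescence ratio at least 3 library SD, with starting fluorescence B-score inside 5 SD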
# Target sequence (Q96LB2 whole entry, looked up): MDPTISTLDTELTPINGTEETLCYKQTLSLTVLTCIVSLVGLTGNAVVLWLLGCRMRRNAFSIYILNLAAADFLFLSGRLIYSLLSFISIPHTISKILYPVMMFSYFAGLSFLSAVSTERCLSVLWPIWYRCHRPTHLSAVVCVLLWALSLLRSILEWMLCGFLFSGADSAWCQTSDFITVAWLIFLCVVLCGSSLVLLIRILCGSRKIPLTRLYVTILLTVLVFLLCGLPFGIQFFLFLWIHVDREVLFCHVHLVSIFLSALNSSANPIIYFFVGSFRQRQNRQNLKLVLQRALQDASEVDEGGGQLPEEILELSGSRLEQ
#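 System: HEK293 cells stably expressing human MrgX1 receptor; Dosing: test compound in the initial addition of three; Schedule: overnight plating, then 30 min 37 °C plus 30 min room-temperature dye loading; Detection: kinetic calcium dye fluorescence, Fluo-4 NW; Controls: per-plate positive and negative controls for Z′ factor.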
# RGS4 inh: inhibitors of human RGS4; P49798; hit rate 0.45% among 310,000; AID 463165; B-score at 10 µM; HEK293 M3R/RGS4 inducible, Fluo-4 calcium flux; stronger effect = higher value; triggered by carbachol at its EC20;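 active means B-score, a plate-corrected calcium signal, over three deviations above library mean, with baseline fluorescence within five deviations of library mean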;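 further: RGS4 expression induced by doxycycline in cells with stable M3 receptor; B-score is computed from the integrated fluorescence ratio over baseline after carbachol; higher B-score means a larger calcium signal and so more RGS4 inhibition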
# Target sequence (P49798 whole entry, looked up): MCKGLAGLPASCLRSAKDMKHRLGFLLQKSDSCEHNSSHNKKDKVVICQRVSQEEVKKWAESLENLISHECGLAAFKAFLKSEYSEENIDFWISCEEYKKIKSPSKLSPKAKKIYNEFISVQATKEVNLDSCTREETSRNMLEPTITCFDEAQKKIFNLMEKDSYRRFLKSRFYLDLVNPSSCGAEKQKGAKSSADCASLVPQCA
# RGS4 act: RGS4 potentiation or activation; HEK293 M3R/inducible RGS4, carbachol calcium flux Fluo4; stronger effect = lower value; B-score at 10 µM; hit rate 0.92% among 310,000; AID 463111;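 active means B-score of the integrated calcium signal more than 4 SD below the library mean, with starting fluorescence not abnormally high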;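 further: negative B-score means reduced calcium response which marks RGS4 activation or potentiation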
#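 Detection: kinetic calcium fluorescence imaging with Fluo4-AM dye, 2 µM / Material: HEK293 cells with stable M3R and inducible RGS4 / Schedule: recording 10 s baseline at 1 Hz, 100 s post-agonist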
# MrgX1 allo act: human MrgX1 positive allosteric modulation, primary screen; Q96LB2; MrgX1-HEK293, Fluo-4 calcium flux, FDSS; stronger effect = higher value; B-score at 10 µM; hit rate 0.63% among 310,000; AID 588675;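 active means plate-corrected calcium response at least 3 library SD above typical, normal starting fluorescence, not activating the receptor alone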;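 further: compound read alongside a low EC10 to EC30 dose of BAM8-22 agonist; peak minus trough fluorescence over baseline measured at the second addition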
# MrgX1 antagonist: antagonists of human MrgX1 receptor | Q96LB2 | MRGX1-HEK293 calcium flux, Fluo-4, BAM8-22 antagonism; stronger effect = lower value | B-score at 10 µM | hit rate 1.3% among 310,000;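 active means calcium-response B-score plate-corrected more than 3 library SD below zero, starting fluorescence within 5 deviations, no agonist response on first addition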;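 further: peak minus trough fluorescence over baseline after final BAM8-22 challenge near maximal dose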
# MrgX1 ag confirm: confirmation of human MrgX1 receptor agonists; activation, % at 10 µM; MrgX1-HEK293, Fluo-4 calcium fluorescence, FDSS; hit rate 78% among 600; AID 602412; shares compounds with MrgX1 agonist;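 active means calcium signal rise, corrected for plate position, at least 3 library SD high, with starting brightness within 5 such deviations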
# HEK293 Ca flux: counter-screen for MrgX1 antagonists: effect in parental HEK293 cells; shares compounds with MrgX1 antagonist; Fluo-4 calcium fluorescence, FDSS; fluorescence ratio F(max-min)/F0 at 10 µM; hit rate 2% among 4,000;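 active means duplicate-averaged calcium fluorescence ratio at least three times the standard deviation of buffer wells, a nonspecific response in parental cells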
# HEK293 Ca counter: counter-screen for MrgX1 allosteric activators: effect in parental HEK293 cells. hit rate 0.4% among 4,000. shares compounds with MrgX1 antagonist. fluorescence ratio F(max-min)/F0 at 10 µM. parental HEK293 calcium flux, Fluo-4 fluorescence ratio; stronger effect = higher value. AID 624114;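 active means calcium fluorescence ratio, averaged over duplicates, at least 3 SD of the buffer-well ratio, meaning a nonspecific response in receptor-free cells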;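 further: untransfected parental HEK293 lacking MrgX1 used as counterscreen for MrgX1 allosteric activators; fluorescence change taken during the second addition on a kinetic imager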
# HEK293 Ca cntr2: MrgX1 activator counter-screen hit in parental HEK293 cells; shares compounds with MrgX1 antagonist; Fluo-4 calcium fluorescence (FDSS); stronger effect = higher value; fluorescence ratio F(max-min)/F0 at 10 µM; hit rate 8.7% among 4,000;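 active means calcium fluorescence ratio at least three times the spread of buffer wells, meaning a non-specific response in parental cells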
# Numbers stand for hits; 0 = inactive; - = no result given.
SMILES,MrgX1 agonist,RGS4 inh,RGS4 act,MrgX1 allo act,MrgX1 antagonist,MrgX1 ag confirm,HEK293 Ca flux,HEK293 Ca counter,HEK293 Ca cntr2
O=C(NCCN1CCOCC1)c1ccc2c(c1)N(Cc1ccccc1)C(=O)CS2,0,0,0,0,0,-,-,-,-
N=C1S/C(=C\c2ccco2)C(=O)N1c1ccc2c(c1)OCO2,0,0,0,0,0,-,-,-,-
N#Cc1ccc(/C=C/C(=O)c2ccco2)cc1,0,0,0,0,0,-,-,-,-
CSc1ccccc1C(=O)C1CCCN(C(=O)c2cncs2)C1 (stereo not given),0,0,0,0,0,-,-,-,-
CCOC(=O)C1(CC2CCCCO2)CCN(Cc2cc3ccccc3[nH]2)CC1 (stereo not given),113,0,0,0,0,651%,0,0,95
O=C(CSc1nnc(-c2ccco2)n1-c1ccccc1Cl)Nc1cccc(C(=O)O)c1,0,0,0,0,0,-,-,-,-
Cc1cc(=O)oc2cc(OC(=O)C3CCN(C(=O)c4ccc(F)cc4)CC3)ccc12,0,0,0,0,0,-,-,-,-
CCCn1c(=O)c(C(=O)NNC(=O)c2ccccc2Cl)c(O)c2ccccc21,97,0,0,0,0,308%,0,0,64
CC(=O)c1ccc(NC(=S)NC(=O)/C=C/c2ccco2)cc1,0,0,0,0,0,-,-,-,-
O=C(CSc1nc(O)cc(=O)n1-c1ccc(Cl)c(Cl)c1)Nc1ccc(Cl)cc1Cl,0,0,0,0,0,-,-,-,-
COc1ccc(/C=C2\CCCC(C(=O)C(F)(F)F)=C2O)cc1,0,0,0,0,0,-,-,-,-
CCCCn1c(N)c(N(CCOC)C(=O)C(C)N2C(=O)c3ccccc3C2=O)c(=O)[nH]c1=O (stereo not given),0,0,0,0,0,-,-,-,-
CCCc1ccc(C(=O)NC(=O)c2ccccc2O)cc1,61,0,0,0,0,187%,0,0,64
Cc1ccccc1OCC(=O)NNC(=S)NC(=O)c1ccco1,71,0,0,0,0,327%,0,0,62
CN(c1ccccc1)c1nc(N2CCCC2)nc(-n2ccnc2)n1,48,0,0,0,0,171%,0,0,51
COc1ccc(Br)cc1CSC(=N)N,34,0,0,0,0,148%,0,0,0
COc1ccc(CNC(=O)C2CCC(CNS(=O)(=O)c3ccccc3)CC2)cc1 (stereo not given),0,0,0,0,0,-,-,-,-
O=C(CCN1CCc2ccccc21)c1ccc2c(c1)OCCO2,0,0,0,0,0,-,-,-,-
COC(=O)CCCn1nc(NC(=O)COc2ccc(F)cc2)cc1C,0,0,0,0,0,-,-,-,-
COc1ccccc1OCC(=O)N(Cc1nnc(-c2ccccc2Cl)o1)C1CC1,0,0,0,0,0,-,-,-,-
COC(=O)c1cc(C(=O)OCC(=O)NC(=O)c2ccccc2)cc([N+](=O)[O-])c1,0,0,0,0,0,-,-,-,-
CC(C)OCCCN(C)C1CCN(S(=O)(=O)c2csc(C(N)=O)c2)CC1,0,0,0,0,0,-,-,-,-
CC(=O)c1ccc(OCC(O)CN2CCN(S(=O)(=O)c3c(C)c(C)cc(C)c3C)CC2)cc1 (stereo not given),0,0,0,0,0,-,-,-,-
Cc1[nH]nc2c1C(c1ccc(-c3ccc(Cl)cc3)o1)C(C#N)=C(N)O2 (stereo not given),34,0,0,0,0,0,0,0,0
O=S1(=O)CCOCCCN1Cc1ccccc1,0,0,0,0,0,-,-,-,-
SMILES,MrgX1 agonist,RGS4 inh,RGS4 act,MrgX1 allo act,MrgX1 antagonist,MrgX1 ag confirm,HEK293 Ca flux,HEK293 Ca counter,HEK293 Ca cntr2
CCN1CCN(C(=O)/C(=C/c2cccs2)NC(=O)c2ccc(C)c(C)c2)CC1,0,0,0,0,0,-,-,-,-
Cc1cccc2c1N(CCCOc1ccccc1)C(=O)C2=O,34.8,0,0,0,0,250.9%,0,0,49.6
Cc1ccc(Nc2nnc(-c3ccncc3)s2)c(Br)c1,49,0,0,0,0,0,0,0,0
O=C(O)CCc1ccc(-c2ccc(Cl)cc2)n1Cc1ccco1,38,0,0,0,0,159%,0,0,0
CC(C)c1ccc(S(=O)(=O)/N=C2\C=C(NS(=O)(=O)c3ccccc3)C(=O)c3ccccc32)cc1,30,0,-11,0,0,0,0,0,0
O=S(=O)(NCC1(N2CCOCC2)CCCCC1)c1ccc(Cl)cc1C(F)(F)F,88,0,0,0,0,261%,0,0,0
CC(Oc1ccccc1)C(=O)Nc1nnc(S(=O)(=O)N(C)c2ccccc2)s1 (stereo not given),29,0,0,0,0,95%,0,0,46
CCCOc1ccc(-c2csc3ncn(Cc4ccc(C(=O)O)cc4)c(=O)c23)cc1,32,0,0,0,0,204%,0,0,0
CCOC(=O)c1ccc2c(c1)NCc1cccc(OC)c1O2,28,0,0,0,0,0,0,0,0
O=C(Nc1nnc(-c2ccccc2)o1)c1cc(Cl)sc1Cl,43,0,0,0,0,442%,0,0,88
CCOC(=O)C1=NN(C(=O)Cc2ccccc2)C(O)(c2ccc(Cl)cc2)C1 (stereo not given),0,0,0,0,0,-,-,-,-
COc1ccc2oc(=O)cc(-c3cc4cccc(OC)c4o3)c2c1,0,0,0,0,0,-,-,-,-
Cc1ccc(C(=O)NNC(=S)NC(=O)c2ccc(Cl)cc2)cc1,132,0,0,0,0,747%,0,0,138
Nc1nc(SCC(=O)NC2CCCCC2)n[nH]1,0,0,0,0,0,-,-,-,-
Nc1ncnc2c1ncn2C1OC(C(=O)NC2CC2)C(O)C1O (stereo not given),30,-,-,0,0,100%,0,0,0
CCN(CCCc1ccccc1)CCCc1ccccc1,0,0,0,0,0,-,-,-,-
COc1ccc(-c2csc(NC(=O)CCN3C(=O)C4CC=CCC4C3=O)n2)cc1OC (stereo not given),45,0,-7.3,0,0,0,0,0,0
COc1ccccc1C(=O)NNC(=S)NC(=O)c1cccs1,80,0,0,0,0,476%,0,0,111
Cc1ccc(C(=O)NC(=S)NNC(=O)c2ccccc2[N+](=O)[O-])cc1,77,0,0,0,0,413%,0,0,78
O=C(Nc1nnc(-c2ccc(F)cc2)o1)c1cc(Cl)sc1Cl,114,0,0,0,0,527%,0,0,100
Cn1c(CCNC(=O)c2ccco2)nc2cc(NC(=O)C3CCCCC3)ccc21,0,0,0,0,0,-,-,-,-
O=C1CCCCCN1Sc1ccccc1,30,0,0,0,0,123%,0,0,0
